Assays:
Canis familiaris [1] = assay: Inhibition of histamine stimulated gastric acid secretion in adult mongrel dogs at dose 8 mg/kg given orally; type: functional; details: Canis lupus familiaris, Stomach, route oral
In short: (§1)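 Dogs with Heidenhain pouches, 12–18 kg, fasted 18 h. Compound given iv in 3 mL or by gavage in 5 mL of 0.4% methylcellulose/saline, 1 h after infusion start. 30-min collections titrated. Summed 3-h AO against the same dog's control AO gives % inhibition. Usually one dog per compound.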

Canis familiaris [2] = assay: Effective dose against histamine stimulated gastric acid secretion in adult mongrel dogs given orally; value ranges from 2.1-14.0; type: functional; details: Canis lupus familiaris, Stomach, po
Canis familiaris [3] = assay: Inhibition of histamine stimulated gastric acid secretion in adult mongrel dogs at dose 1 mg/kg given intravenously; type: functional; details: Canis lupus familiaris, Stomach, route intravenous; in short: as §1
Canis familiaris [4] = assay: Inhibition of histamine stimulated gastric acid secretion in adult mongrel dogs at dose 2 mg/kg given intravenously; type: functional; details: Canis lupus familiaris, Stomach, route intravenous; in short: as §1
Canis familiaris [5] = assay: Inhibition of histamine stimulated gastric acid secretion in adult mongrel dogs at dose 5 mg/kg given intravenously; type: functional; details: Canis lupus familiaris, Stomach, route intravenous; in short: as §1
Canis familiaris [6] = assay: Inhibition of histamine stimulated gastric acid secretion in adult mongrel dogs at dose 0.1 mg/kg given intravenously; type: functional; details: Canis lupus familiaris, Stomach, route intravenous; in short: as §1
Canis familiaris [7] = assay: Effective dose against histamine stimulated gastric acid secretion in adult mongrel dogs given intravenously; value ranges from 0.01-1.19; type: functional; details: Canis lupus familiaris, Stomach, iv
Rattus norvegicus [8] = assay: Gastric antisecretory activity in the pylorus-ligated rat and the reduction in acid output was measured after 4 hr by intraperitoneal (ip) administration of 40 mg/kg dose.; type: functional
In short: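 Male Charles River CD rats, 150–200 g, fasted 24 h. Pylorus ligated under Brevital anesthesia. 40 mg/kg given ip in 2.5% Tween 80 at ligation. Stomach contents collected at 4 h and titrated with 0.1 N NaOH to pH 7.0. % inhibition from mean AO, 6 treated vs 8 control rats. Student's t test.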

Canis familiaris [9] = assay: Inhibition of histamine stimulated gastric acid secretion in adult mongrel dogs at dose 2 mg/kg given orally; type: functional; details: Canis lupus familiaris, Stomach, route oral; in short: as §1
Canis familiaris [10] = assay: Inhibition of histamine stimulated gastric acid secretion in mongrel dogs following 4 mg/kg p.o. administration.; type: functional; details: Canis lupus familiaris, Stomach, route oral; in short: as §1
Rattus norvegicus [11] = species: Rattus norvegicus; assay: Oral gastric cytoprotective activity in the rat against ethanol-induced lesions; type: functional; details: Stomach
In short: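 Rats fasted and water-deprived for 20 h. Compound given orally, 1–30 mg/kg in 0.4% methylcellulose/saline, 30 min before 1 mL absolute ethanol po. Killed 1 h after ethanol. Linear hemorrhagic lesion lengths totalled per stomach, expressed as group mean. ED50 by linear regression.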

Canis familiaris [12] = assay: Effective dose against histamine stimulated gastric acid secretion in adult mongrel dogs given orally; type: functional; details: Canis lupus familiaris, Stomach, po
Canis familiaris [13] = species: Canis familiaris; assay: Relative potency was calculated; value ranges from 0.1-2.1; type: functional, Canis lupus familiaris

## Cc1nc2c(OCc3ccccc3)cccn2c1CC#N
Canis familiaris [1]
  inhibition in vivo at 8 mg/kg: 77%
Canis familiaris [2]
  ED50: 4.4 mg/kg
Canis familiaris [3]
  inhibition in vivo at 1 mg/kg: 88%
Canis familiaris [4]
  inhibition in vivo at 2 mg/kg: 95%
Canis familiaris [5]
  inhibition in vivo at 5 mg/kg: 99%
Canis familiaris [6]
  inhibition in vivo at 0.1 mg/kg: 49%
Canis familiaris [7]
  ED50: 0.09 mg/kg
Rattus norvegicus [8]
  inhibition in vivo at 40 mg/kg: 98%
Canis familiaris [9]
  inhibition in vivo at 2 mg/kg: 20%
Canis familiaris [10]
  inhibition in vivo at 4 mg/kg: 42%
Rattus norvegicus [11]
  ED50: 3 mg/kg

## Cc1nc2c(OCc3ccsc3)cccn2c1CC#N
Canis familiaris [1]
  inhibition in vivo at 8 mg/kg: 88%
Canis familiaris [5]
  inhibition in vivo at 5 mg/kg: 97%
Canis familiaris [6]
  inhibition in vivo at 0.1 mg/kg: 70%
Rattus norvegicus [8]
  inhibition in vivo at 40 mg/kg: 91%
Canis familiaris [9]
  inhibition in vivo at 2 mg/kg: 40%
Canis familiaris [10]
  inhibition in vivo at 4 mg/kg: 77%
Canis familiaris [12]
  ED50: 2.7 mg/kg
Rattus norvegicus [11]
  ED50: 2 mg/kg

## Cc1nc2c(NCc3ccccc3)cccn2c1CC#N
Canis familiaris [1]
  inhibition in vivo at 8 mg/kg: 75%
Canis familiaris [2]
  ED50: 6.7 mg/kg
Canis familiaris [4]
  inhibition in vivo at 2 mg/kg: 96%
Canis familiaris [5]
  inhibition in vivo at 5 mg/kg: 98%
Canis familiaris [13]
  Relative potency: 1.5
Canis familiaris [6]
  inhibition in vivo at 0.1 mg/kg: 85%
Rattus norvegicus [8]
  inhibition in vivo at 40 mg/kg: 98%
Canis familiaris [10]
  inhibition in vivo at 4 mg/kg: 35%
Rattus norvegicus [11]
  ED50: 2 mg/kg
